The results in this text go back to ChEMBL document CHEMBL1141217, “cycloSal-PMEA and cycloAmb-PMEA: potentially new phosphonate prodrugs based on the cycloSal-pronucleotide approach” (J Med Chem, 2005).

The source made the active and inactive calls. The calls are words filed in the database; no cut-off is given here.

In general, IC50 refers to the point on the concentration scale where inhibition reaches its midpoint. A lower IC50 goes with greater potency in that assay. As usually defined, the CC50 is the concentration that lowers cell viability or growth by half. Higher therefore signals lower toxicity to the cells. In general, EC50 refers to the concentration that produces a half-maximal response. A high value points to a less potent agent. Usually logP stands for a log measure of how a compound divides between an organic and an aqueous phase. A low value points to a more hydrophilic compound.

Data set [1] is described as follows: Chemical stability in phosphate buffer at pH 7.3. Type of data set: physicochemical. Conditions: read-out: Stability (converted). In outline:
(§1)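 Triesters hydrolysed at 37 °C in phosphate buffer pH 7.3 or citrate buffer pH 2.0, with AZT as internal standard; final 0.96 mM triester, 24.8 mM buffer. Aliquots quenched with glacial acetic acid and frozen, then analysed by reversed-phase HPLC with UV at 250 nm. t1/2 from rate constants of starting-triester peak decay; mean of duplicates.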

Data set [2] addresses Cholinesterase (Homo sapiens, UniProt P06276). Nature of the data set: Inhibitory activity against human butyryl cholinesterase.
Data set [3] in a line: Half life in CEM/O cells. Type of data set: ADME, cell-based. The settings on record: human, CEM/O cells (CCRF-CEM cell line). In outline:
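Triester (1.5 mM stock in DMSO) incubated with CEM cell extract plus MgCl2 (70 mM stock) for 8 h. Stopped with acidic methanol, 5 min at 0 °C, centrifuged and filtered; supernatant analysed by reversed-phase HPLC with UV at 250 nm.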

A short description of data set [4]: Inhibitory activity against human acetyl cholinesterase.
Data set [5] deals with CCRF-CEM. Description: Cytotoxicity against CEM/O cells. Type of data set: functional. The settings on record: Homo sapiens.
In data set [6] the test system is Human immunodeficiency virus 2. Description: Antiviral potency against HIV2 in CEM/O cells. Conditions: Human immunodeficiency virus 2, CEM/O. The format is functional, organism-based. In outline:
(§2)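 CEM cells at 4×10^5 cells/mL infected with HIV-1 or HIV-2 (ROD) at ~100 CCID50 per mL; virus stocks from infected MT-4 cell supernatants. Infected cells mixed with serial compound dilutions. After 4–5 days, giant cell formation scored microscopically; EC50 = concentration giving 50% protection.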

Data set [7] can be described thus: LogP using HPLC method. Type of data set: physicochemical.
Data set [8] deals with Human immunodeficiency virus 1. Nature of the data set: Antiviral potency against HIV1 in CEM/O cells. Type of data set: functional, organism-based. The settings on record: Human immunodeficiency virus 1, CEM/O. In outline:
as §2

The nature of data set [9]: Chemical stability in citrate buffer at pH 2.0. The format is physicochemical. In outline:
as §1

Chain of Cholinesterase (P06276 whole entry): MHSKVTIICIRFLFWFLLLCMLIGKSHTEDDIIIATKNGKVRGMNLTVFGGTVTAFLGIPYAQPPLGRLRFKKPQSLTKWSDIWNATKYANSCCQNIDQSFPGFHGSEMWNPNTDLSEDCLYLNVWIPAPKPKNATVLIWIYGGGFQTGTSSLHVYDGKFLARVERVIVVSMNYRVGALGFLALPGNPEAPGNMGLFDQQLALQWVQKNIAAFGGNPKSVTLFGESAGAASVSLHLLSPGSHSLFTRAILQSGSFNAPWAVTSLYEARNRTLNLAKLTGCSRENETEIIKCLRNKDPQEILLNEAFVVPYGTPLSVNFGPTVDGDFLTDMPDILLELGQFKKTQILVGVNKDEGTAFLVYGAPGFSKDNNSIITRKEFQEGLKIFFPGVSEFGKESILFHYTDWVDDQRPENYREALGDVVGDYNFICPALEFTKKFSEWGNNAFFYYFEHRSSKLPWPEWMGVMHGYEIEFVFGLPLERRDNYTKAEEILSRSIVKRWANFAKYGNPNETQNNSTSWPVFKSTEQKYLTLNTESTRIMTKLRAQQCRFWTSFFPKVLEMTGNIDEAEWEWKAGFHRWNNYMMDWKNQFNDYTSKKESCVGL

As for `Cc1cccc2c1OP(=O)(COCCn1cnc3c(N)ncnc31)OC2` (stereo unspecified), the half-life in data set [1] was 0.56 h; in data set [3], 0.6 h. For the same molecule, the IC50 in data set [2] is more than 50 µM. Moreover, the outcome in data set [4] was inactive.

On to `CC(C)(C)c1cc2c(c(C(C)(C)C)c1)OP(=O)(COCCn1cnc3c(N)ncnc31)OC2` (stereo unspecified), for which the half-life was 3.05 h in data set [1] and 3 h in [3]. For the same molecule, the CC50 in data set [5] turned out to be 17 µM. Moreover, the EC50 in data set [6] came out at 5.3 µM; in data set [8], 5.5 µM. Besides, in [2], the IC50 was more than 50 µM. Besides, the logP in data set [7] was found to be 1.72. In addition, the result in [4] was inactive. The Stability in data set [9] was found to be 9.6 h.

Turning to `Nc1ncnc2c1ncn2CCOCP1(=O)Nc2ccccc2CO1` (stereo unspecified), the half-life in data set [1] was 4 h. Besides, the cytotoxic concentration (CC50) in data set [5] was 183 µM. In addition, the EC50 in data set [6] is 21 µM; in data set [8], 20 µM. In [2], this molecule showed an IC50 of more than 50 µM. This molecule yielded a lipophilicity (logP) in [7] of 0.23. Besides, the result in [4] was inactive. In addition, the Stability in data set [9] was 9.6 h.

For `Nc1ncnc2c1ncn2CCOCP1(=O)OCc2ccccc2O1` (stereo unspecified), the half-life was 0.09 h in data set [1] and 0.1 h in data set [3]. The molecule further returned an IC50 in data set [2] of more than 50 µM. Also, the result in data set [4] was inactive.

As to `CC(C)(C)c1cccc2c1OP(=O)(COCCn1cnc3c(N)ncnc31)OC2` (stereo unspecified), the half-life in data set [1] was 4.05 h; in [3], 3 h. Besides, in data set [5], the cytotoxic concentration (CC50) came to 29 µM. Moreover, the figures for the EC50 in data set [6] and in data set [8] were 4.5 µM and 3 µM, respectively. In data set [2], this molecule gave a 50% inhibitory concentration (IC50) of more than 50 µM. This molecule also came in with a logP in [7] of 0.47. Further, the result in data set [4] was inactive. The Stability in data set [9] was determined as 23.7 h.

For `Nc1ncnc2c1ncn2CCOCP1(=O)Nc2cccc(F)c2CO1` (stereo unspecified), in [1], the half-life was 1.3 h. Further, the CC50 in data set [5] amounted to 244 µM. Moreover, the 50% effective concentration (EC50) in [6] amounted to 26 µM; in data set [8] it was 28 µM. Further, the IC50 in data set [2] is more than 50 µM. In data set [7], this molecule had a logP of 0.49. Besides, in [4], the outcome was inactive.

On to `CC(C)(C)C(=O)OCOP(=O)(COCCn1cnc2c(N)ncnc21)OCOC(=O)C(C)(C)C` [ADEFOVIR DIPIVOXIL], for which the half-life in data set [1] was 14.7 h. Besides, the CC50 in data set [5] came to 0.74 µM. Moreover, the concentration for a half-maximal effect (EC50) came out at 0.075 µM in data set [6] and 0.18 µM in data set [8].

For `Cc1cccc2c1NP(=O)(COCCn1cnc3c(N)ncnc31)OC2` (stereo unspecified), the half-life in [1] was 21.3 h. For the same molecule, in [5], the cytotoxic concentration (CC50) is more than 250 µM. In addition, the results for the concentration giving a half-maximal response (EC50) in data set [6] and in [8] were 56 µM and 29 µM, respectively. In [2], this molecule yielded an IC50 of more than 50 µM. Further, the lipophilicity (logP) in data set [7] was found to be 0.45. Further, the result in data set [4] was inactive. In data set [9], this molecule displayed a Stability of 29 h.

In turn, `Nc1ncnc2c1ncn2CCOCP(=O)(O)O` [ADEFOVIR] registered a 50% cytotoxic concentration (CC50) in data set [5] of 50 µM. Further, the EC50 in data set [6] and in data set [8] was 10 µM throughout.
